Data published in ChEMBL document CHEMBL1131089, “Physical parameters and biological stability of yttrium(III) diethylenetriaminepentaacetic acid derivative conjugates” (J Med Chem, 1998).

Legend:
[1] = Fraction of 88Y (%) released from chelate after incubation in serum for 15 hours; format: ADME
Procedure, shortened: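 p-Nitrobenzyl DTPA derivatives converted to p-isothiocyanato form, conjugated to antibody B72.3, labeled with 88Y. Conjugates incubated in serum 15 h; released 88Y assessed by size-exclusion HPLC (TSK 3000SW, MES/Cl− buffer 0.02 M MES, 0.15 M NaCl, pH 6.5). 88Y-albumin eluted at 7.7 min, assigned against molecular weight standard. Injectate aliquots counted for HPLC recovery.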

[2] = Yttrium(III) stability constant of the compound.; format: physicochemical
Procedure, shortened: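 Spectrophotometric competition at 25 °C, μ = 0.1 M. Y(III) (3.950 × 10⁻⁶ M) with Arsenazo III (2.00 × 10⁻⁵ M) at pH 3.90, titrated with ligand aliquots. Absorbance drop at 652 nm after each equilibration gave conditional constants, converted to log K. Y–AAIII ML and ML₂ constants and extinction coefficients first obtained by titrating dye with YCl₃.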

Mus musculus = species on record: Mus musculus; test: Percent injected dose per gram at 168 hour for mice injected with 88Y-Ligand-B 72.3; format: functional, organism-based

Row | Compound | 88Y-serum [1] [%] | Log K [2] | ID/g femur (Mus musculus) [%]
1 | O=C(O)CN(CCN(CC(=O)O)C(Cc1ccc([N+](=O)[O-])cc1)CN(CC(=O)O)CC(=O)O)CC(=O)O (centres undefined) | 7 | 21.7 | 5.2
2 | CC(CN(CC(=O)O)CC(=O)O)N(CC(=O)O)CC(Cc1ccc([N+](=O)[O-])cc1)N(CC(=O)O)CC(=O)O (centres undefined) | 4.84 | 22.5 | 3
3 | CC(CN(CC(=O)O)CC(Cc1ccc([N+](=O)[O-])cc1)N(CC(=O)O)CC(=O)O)N(CC(=O)O)CC(=O)O (centres undefined) | 6.27 | 22.5 | 2.5
4 | O=C(O)CN(CCN(CC(=O)O)CC(Cc1ccc([N+](=O)[O-])cc1)N(CC(=O)O)CC(=O)O)CC(=O)O (centres undefined) |  | 21.5 | 4.3

Further lines, with some results ahead:

Row | 88Y-serum [1] [%] | Log K [2] | Compound | ID/g femur (Mus musculus) [%]
5 | 3.79 | 24.7 | O=C(O)CN(CC(=O)O)[C@H](Cc1ccc([N+](=O)[O-])cc1)CN(CC(=O)O)[C@@H]1CCCC[C@H]1N(CC(=O)O)CC(=O)O | 3.6
6 |  | 24.2 | O=C(O)CN(CCN(CC(=O)O)[C@@H]1CCCC[C@H]1N(CC(=O)O)CC(=O)O)CC(=O)O | 
7 |  | 22.4 | O=C(O)CN(CCN(CC(=O)O)CC(=O)O)CCN(CC(=O)O)CC(=O)O [PENTETIC ACID] | 
8 | 18.5 | 24.4 | O=C(O)CN(CC(=O)O)[C@@H](Cc1ccc([N+](=O)[O-])cc1)CN(CC(=O)O)[C@@H]1CCCC[C@H]1N(CC(=O)O)CC(=O)O | 6.1
